Results on four compounds are retold here after ChEMBL document CHEMBL2331219, “Synthesis and anti-Candida activity of novel 2-hydrazino-1,3-thiazole derivatives” (Bioorg Med Chem Lett, 2013).

Data set [1] can be described thus: Aqueous solubility in PBS buffer at pH 7.0. The data set is classed as physicochemical.
Data set [2] has as its system Candida albicans. In words: Antifungal activity against caspofungin-resistant Candida albicans assessed as growth inhibition after 24 to 48 hrs by CLSI microbroth dilution method. On the technique in general: Broth dilution looks for growth in wells or tubes with falling amounts of substance.
Data set [3] has as its system Candida albicans. In words: Antifungal activity against fluconazole-resistant Candida albicans clinical isolate 5.O.A assessed as growth inhibition after 24 to 48 hrs by CLSI microbroth dilution method. The data set is classed as functional. The method in brief:
(§1)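 Microbroth dilution per CLSI M27-A3. Isolates subcultured for purity, incubated at 35 °C; five colonies >1 mm suspended in saline, adjusted to 0.5 × 10³ to 2.5 × 10³ in RPMI 1640 buffered to pH 7.0 with 0.165 M MOPS. Compounds diluted in RPMI to final […]. Read visually after 24 h and 48 h at 35 °C; MIC judged by turbidity against drug-free growth control.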

A short description of data set [4]: Cytotoxicity against mouse NIH/3T3 cells assessed as cell viability at 0.5 ug/mL after 24 hrs by MTT assay relative to control. It counts as cell-based, NIH3T3. The settings on record: read-out: Activity. The method in brief: (§2)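 NIH/3T3 fibroblasts kept in DMEM with 10% fetal calf serum, penicillin/streptomycin, 37 °C, 5% CO2. Cells seeded at 2 × 10⁴ cells/mL, grown 24 h, then given compound (DMSO stock diluted in medium, final DMSO <0.1%) for 24 h. MTT at 0.5 mg/mL final added for 4 h, formazan dissolved in DMSO, absorbance read at 540 nm. Triplicate wells, mean ± SD, assay run twice.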

Data set [5] has as its system Nakaseomyces glabratus. In words: Antifungal activity against voriconazole-resistant Candida glabrata clinical isolate 730 assessed as growth inhibition after 24 to 48 hrs by CLSI microbroth dilution method. It counts as functional. The method in brief: as §1
Data set [6] can be described thus: Cytotoxicity against mouse NIH/3T3 cells assessed as cell viability at 1 ug/mL after 24 hrs by MTT assay relative to control. The settings on record: read-out: Activity. It counts as cell-based, NIH3T3. The method in brief: as §2
(Formazan colour is commonly taken as a measure of viable cells.)

For data set [7], the system named is Nakaseomyces glabratus. In words: Antifungal activity against voriconazole-resistant Candida glabrata clinical isolate 724 assessed as growth inhibition after 24 to 48 hrs by CLSI microbroth dilution method. It counts as functional. The method in brief:
as §1

Data set [8] has as its system Candida parapsilosis. In words: Antifungal activity against anidulafungin-resistant Candida parapsilosis isolate 22019 assessed as growth inhibition after 24 to 48 hrs by CLSI microbroth dilution method. The data set is classed as functional. The following applies: Lodderomyces parapsilosis. The method in brief: as §1
The subject of data set [9] is Candida parapsilosis. In words: Antifungal activity against anidulafungin-resistant Candida parapsilosis ANF8 assessed as growth inhibition after 24 to 48 hrs by CLSI microbroth dilution method. It counts as functional. The following applies: Lodderomyces parapsilosis. The method in brief:
as §1

Data set [10] is described as follows: Cytotoxicity against mouse NIH/3T3 cells assessed as cell viability at 31.3 ug/mL after 24 hrs by MTT assay relative to control. The data set is classed as cell-based, NIH3T3. The settings on record: read-out: Activity. A digest of the protocol:
as §2

The test system of data set [11] is Candida albicans. Description: Antifungal activity against azole-resistant Candida albicans clinical isolate 7.O.A assessed as growth inhibition after 24 to 48 hrs by CLSI microbroth dilution method. The data set is classed as functional. A digest of the protocol: as §1
The subject of data set [12] is Nakaseomyces glabratus. Description: Antifungal activity against fluconazole-resistant Candida glabrata isolate 6258 assessed as growth inhibition after 24 to 48 hrs by CLSI microbroth dilution method. It counts as functional. The method in brief: as §1
Data set [13] in a line: Cytotoxicity against mouse NIH/3T3 cells assessed as cell viability at 62.5 ug/mL after 24 hrs by MTT assay relative to control. The data set is classed as cell-based, NIH3T3. The following applies: read-out: Activity. A digest of the protocol:
as §2

Values after ≈ are worked out from the molar mass of the structure shown.

With `C/C(=N\Nc1nc([C@H](C)N)cs1)c1ccc2c(c1)CCC2`, the solubility (as a rule, how much of the substance goes into solution per volume) in [1] was determined as 700 µM (≈ 210 µg/mL). Also, the MIC (commonly the least concentration at which growth counts as inhibited) is 16 µg/mL (≈ 53.3 µM) with Candida albicans [2]; over 16 µg/mL with Candida albicans [3]; 8 µg/mL (≈ 26.6 µM) in the data set on Nakaseomyces glabratus [5]; 8 µg/mL (≈ 26.6 µM) in the data set with Nakaseomyces glabratus [7]; 8 µg/mL (≈ 26.6 µM) in the data set with Candida parapsilosis [8]; 0.5 µg/mL (≈ 1.66 µM) in the data set on Candida parapsilosis [9]. The MIC with Candida albicans [11] was over 16 µg/mL; with Nakaseomyces glabratus [12], 0.125 µg/mL (≈ 0.416 µM). In data set [4], the viability at 24 h, 0.5 ug/mL was 93.6%. In addition, in data set [6], the viability at 24 h, 1 ug/mL is 92.6%. The viability at 24 h, 31.3 ug/mL in data set [10] is 36.2%. Besides, in [13], the viability at 24 h, 62.5 ug/mL turned out to be 32.4%.

In turn, `C/C(=N\Nc1nc([C@@H](N)Cc2ccccc2)cs1)c1ccc2c(c1)CCC2` displayed a solubility in data set [1] of 150 µM (≈ 56.5 µg/mL). Moreover, the MIC in the data set on Candida albicans [2], with Candida albicans [3], with Nakaseomyces glabratus [5], with Nakaseomyces glabratus [7], in the data set with Candida parapsilosis [8] and with Candida parapsilosis [9] was over 16 µg/mL each time. The MIC with Candida albicans [11] and with Nakaseomyces glabratus [12] was over 16 µg/mL throughout.

`C/C(=N\Nc1nc([C@@H]2CCCN2)cs1)c1ccc2c(c1)CCC2` returned a solubility in data set [1] of 900 µM (≈ 294 µg/mL). For the same compound, the MIC in the data set with Candida albicans [2] is over 16 µg/mL; in the data set with Candida albicans [3], over 16 µg/mL; in the data set with Nakaseomyces glabratus [5] it was 16 µg/mL (≈ 49 µM); in the data set on Nakaseomyces glabratus [7], over 16 µg/mL; in the data set on Candida parapsilosis [8] it was over 16 µg/mL; in the data set with Candida parapsilosis [9], over 16 µg/mL. Further, the MIC with Candida albicans [11] and in the data set on Nakaseomyces glabratus [12] was over 16 µg/mL each time.

`COc1ccc(O)c(-c2csc(N/N=C(/C)C3CCc4ccccc43)n2)c1` (stereo not given): the solubility in data set [1] is under 50 µM. Besides, the MIC was over 16 µg/mL in the data set with Candida albicans [2]; over 16 µg/mL in the data set with Candida albicans [3]; 16 µg/mL (≈ 42.2 µM) in the data set on Nakaseomyces glabratus [5]; over 16 µg/mL with Nakaseomyces glabratus [7]; over 16 µg/mL with Candida parapsilosis [8]; over 16 µg/mL with Candida parapsilosis [9]. Moreover, the MIC with Candida albicans [11] and in the data set with Nakaseomyces glabratus [12] was over 16 µg/mL each time.
